# ChEMBL document CHEMBL1153988 (J Med Chem, 2009)
# Assays:
# Mus musculus [1] = test: Teratogenic effect in SWV mouse assessed as number of litters at 600 mg/kg, ip administered on morning of day 8 of gestation; format: toxicity, organism-based; set-up: dose 600 mg/kg, route intraperitoneal; conditions: in vivo
# In short: (§1)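 Inbred SWV mouse strain, highly susceptible to valproate-induced neural tube defects. Each pregnant dam received a single ip injection on gestation day 8.5. Test compounds spanned 1.8-4.2 mmol/kg, the reference drug was given as its sodium salt, and controls received 25% aqueous Cremophor EL. Groups were compared by Fisher's exact test (p < 0.05).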
# Rattus norvegicus = test: Anticonvulsant activity in po dosed albino Sprague-Dawley rat assessed as protection against scMet-induced seizures; format: functional
# In short: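 Male Sprague-Dawley albino rats (100-150 g) were dosed orally in 0.5% methylcellulose and tested by MES or by sc pentylenetetrazol (2.82% in 0.9% saline). Doses were varied to give 3-4 points between 0% and 100% protection. ED50 and 95% confidence intervals came from probit analysis.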
# Mus musculus [2] = test: Teratogenic effect in SWV mouse assessed as live fetuses at 452 mg/kg, ip administered on morning of day 8 of gestation; format: toxicity, organism-based; set-up: dose 452 mg/kg, route intraperitoneal; conditions: in vivo; in short: as §1
# Mus musculus [3] = test: Teratogenic effect in SWV mouse assessed as dead fetuses at 600 mg/kg, ip administered on morning of day 8 of gestation; format: toxicity, organism-based; set-up: dose 600 mg/kg, route intraperitoneal; conditions: in vivo
# Mus musculus [4] = test: Teratogenic effect in SWV mouse assessed as number of implants at 301 mg/kg, ip administered on morning of day 8 of gestation; format: toxicity, organism-based; set-up: dose 301 mg/kg, route intraperitoneal; conditions: in vivo; in short: as §1
# Mus musculus [5] = test: Teratogenic effect in SWV mouse assessed as number of litters at 301 mg/kg, ip administered on morning of day 8 of gestation; format: toxicity, organism-based; set-up: dose 301 mg/kg, route intraperitoneal; conditions: in vivo; in short: as §1
# Mus musculus [6] = test: Anticonvulsant activity in ip dosed CF1 albino mouse assessed as protection against 44 mA-current-induced seizure by 6Hz psychomotor seizure test; format: functional
# In short: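 In the 6 Hz psychomotor seizure test, male CF no. 1 albino mice (18-25 g) received the compound ip in 0.5% methylcellulose. Stimulation was at 32 or 44 mA. Doses were varied to give 3-4 points between 0% and 100% protection, and ED50 with 95% confidence interval came from probit analysis.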
# Mus musculus [7] = test: Teratogenic effect in VPA-induced SWV mouse assessed as fetuses with neural tube deffects at 301 mg/kg, ip administered on morning of day 8 of gestation; format: toxicity, organism-based; set-up: dose 301 mg/kg, route intraperitoneal; conditions: in vivo; in short: as §1
# Mus musculus [8] = test: Teratogenic effect in SWV mouse assessed as number of litters at 452 mg/kg, ip administered on morning of day 8 of gestation; format: toxicity, organism-based; set-up: dose 452 mg/kg, route intraperitoneal; conditions: in vivo; in short: as §1
# Mus musculus [9] = test: Teratogenic effect in SWV mouse assessed as live fetuses at 301 mg/kg, ip administered on morning of day 8 of gestation; format: toxicity, organism-based; set-up: dose 301 mg/kg, route intraperitoneal; conditions: in vivo; in short: as §1
# Mus musculus [10] = test: Teratogenic effect in SWV mouse assessed as number of implants at 600 mg/kg, ip administered on morning of day 8 of gestation; format: toxicity, organism-based; set-up: dose 600 mg/kg, route intraperitoneal; conditions: in vivo; in short: as §1
# Mus musculus [11] = test: Teratogenic effect in SWV mouse assessed as number of implants at 452 mg/kg, ip administered on morning of day 8 of gestation; format: toxicity, organism-based; set-up: dose 452 mg/kg, route intraperitoneal; conditions: in vivo; in short: as §1
# Mus musculus [12] = test: Teratogenic effect in SWV mouse assessed as resorptions at 600 mg/kg, ip administered on morning of day 8 of gestation; format: toxicity, organism-based; set-up: dose 600 mg/kg, route intraperitoneal; conditions: in vivo; in short: as §1
# Mus musculus [13] = test: Teratogenic effect in SWV mouse assessed as dead fetuses at 452 mg/kg, ip administered on morning of day 8 of gestation; format: toxicity, organism-based; set-up: dose 452 mg/kg, route intraperitoneal; conditions: in vivo
# Mus musculus [14] = test: Teratogenic effect in SWV mouse assessed as resorptions at 301 mg/kg, ip administered on morning of day 8 of gestation; format: toxicity, organism-based; set-up: dose 301 mg/kg, route intraperitoneal; conditions: in vivo; in short: as §1
# Mus musculus [15] = test: Teratogenic effect in SWV mouse assessed as dead fetuses at 301 mg/kg, ip administered on morning of day 8 of gestation; format: toxicity, organism-based; set-up: dose 301 mg/kg, route intraperitoneal; conditions: in vivo
# Mus musculus [16] = test: Teratogenic effect in SWV mouse assessed as live fetuses at 600 mg/kg, ip administered on morning of day 8 of gestation; format: toxicity, organism-based; set-up: dose 600 mg/kg, route intraperitoneal; conditions: in vivo; in short: as §1
# Mus musculus [17] = test: Teratogenic effect in SWV mouse assessed as resorptions at 452 mg/kg, ip administered on morning of day 8 of gestation; format: toxicity, organism-based; set-up: dose 452 mg/kg, route intraperitoneal; conditions: in vivo; in short: as §1
# Mus musculus [18] = test: Neurotoxicity in CF1 albino mouse at 50 mg/kg, ip after 4 hrs; format: toxicity, organism-based; set-up: dose 50 mg/kg, route intraperitoneal; conditions: in vivo
# In short: (§2)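 Male CF no. 1 albino mice (18-25 g) received a single ip dose as a suspension in 0.5% methylcellulose. The read-out was the number of animals showing neurotoxicity (minimal motor impairment) over the number tested.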
# Mus musculus [19] = test: Anticonvulsant activity in CF1 albino mouse assessed as protection against maximal electroshock-induced seizures at 450 mg/kg, ip after 0.5 hrs; format: functional, organism-based; set-up: dose 450 mg/kg
# In short: (§3)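 Adult male CF no. 1 albino mice (18-25 g). Test compound suspended in 0.5% methylcellulose and given intraperitoneally at 0.01 mL/g body weight. Maximal electroshock challenge at the stated time. Read-out is the number of animals protected over the number tested; neurotoxicity is scored in parallel.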
# Mus musculus [20] = test: Neurotoxicity in CF1 albino mouse at 450 mg/kg, ip after 0.5 hrs; format: toxicity, organism-based; set-up: dose 450 mg/kg, route intraperitoneal; conditions: in vivo; in short: as §2
# Mus musculus [21] = test: Anticonvulsant activity in CF1 albino mouse assessed as protection against maximal electroshock-induced seizures at 150 mg/kg, ip after 0.5 hrs; format: functional, organism-based; set-up: dose 150 mg/kg; in short: as §3
# Mus musculus [22] = test: Anticonvulsant activity in CF1 albino mouse assessed as protection against scMet-induced seizures at 50 mg/kg, ip after 4 hrs; format: functional, organism-based; set-up: dose 50 mg/kg
# In short: (§4)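 Adult male CF no. 1 albino mice (18-25 g) dosed intraperitoneally with compound suspended in 0.5% methylcellulose (0.01 mL/g). Convulsant challenge given subcutaneously as a 0.85% pentylenetetrazol solution in 0.9% saline. Read-out is animals protected over animals tested, with neurotoxicity scored in parallel.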
# Mus musculus [23] = test: Anticonvulsant activity in CF1 albino mouse assessed as protection against maximal electroshock-induced seizures at 50 mg/kg, ip after 0.5 hrs; format: functional, organism-based; set-up: dose 50 mg/kg; in short: as §3
# Mus musculus [24] = test: Anticonvulsant activity in CF1 albino mouse assessed as protection against maximal electroshock-induced seizures at 450 mg/kg, ip after 4 hrs; format: functional, organism-based; set-up: dose 450 mg/kg; in short: as §3
# Mus musculus [25] = test: Neurotoxicity in CF1 albino mouse at 150 mg/kg, ip after 4 hrs; format: toxicity, organism-based; set-up: dose 150 mg/kg, route intraperitoneal; conditions: in vivo; in short: as §2
# Mus musculus [26] = test: Anticonvulsant activity in CF1 albino mouse assessed as protection against maximal electroshock-induced seizures at 150 mg/kg, ip after 4 hrs; format: functional, organism-based; set-up: dose 150 mg/kg; in short: as §3
# Mus musculus [27] = test: Anticonvulsant activity in CF1 albino mouse assessed as protection against scMet-induced seizures at 150 mg/kg, ip after 4 hrs; format: functional, organism-based; set-up: dose 150 mg/kg; in short: as §4
# Mus musculus [28] = test: Anticonvulsant activity in CF1 albino mouse assessed as protection against scMet-induced seizures at 450 mg/kg, ip after 0.5 hrs; format: functional, organism-based; set-up: dose 450 mg/kg; in short: as §4
# Mus musculus [29] = test: Anticonvulsant activity in CF1 albino mouse assessed as protection against maximal electroshock-induced seizures at 50 mg/kg, ip after 4 hrs; format: functional, organism-based; set-up: dose 50 mg/kg; in short: as §3
# Mus musculus [30] = test: Anticonvulsant activity in CF1 albino mouse assessed as protection against scMet-induced seizures at 450 mg/kg, ip after 4 hrs; format: functional, organism-based; set-up: dose 450 mg/kg; in short: as §4
# Mus musculus [31] = test: Anticonvulsant activity in CF1 albino mouse assessed as protection against scMet-induced seizures at 50 mg/kg, ip after 0.5 hrs; format: functional, organism-based; set-up: dose 50 mg/kg; in short: as §4
# Mus musculus [32] = test: Anticonvulsant activity in CF1 albino mouse assessed as protection against scMet-induced seizures at 150 mg/kg, ip after 0.5 hrs; format: functional, organism-based; set-up: dose 150 mg/kg; in short: as §4
compound,measurement,setting,value
CCCC(CCC)C(=O)O [VALPROIC ACID],Activity,Mus musculus [1],13
same,ED50,Rattus norvegicus,646 mg/kg
same,Activity,Mus musculus [2],88.1%
same,Activity,Mus musculus [3],10.7%
same,Activity,Mus musculus [4],154
same,Activity,Mus musculus [5],12
same,ED50,Mus musculus [6],310 mg/kg
same,Activity,Mus musculus [7],1.5%
same,Activity,Mus musculus [8],13
same,Activity,Mus musculus [9],86.4%
same,Activity,Mus musculus [10],131
same,Activity,Mus musculus [11],160
same,Activity,Mus musculus [12],7.6%
same,Activity,Mus musculus [13],0.6%
same,Activity,Mus musculus [14],11%
same,Activity,Mus musculus [15],2.6%
same,Activity,Mus musculus [16],81.7%
same,Activity,Mus musculus [17],11.3%
CC1(C)C(C)(C)C1(Br)C(N)=O,Activity,Mus musculus [18],Non-toxic
same,Activity,Mus musculus [19],Non-toxic
same,Activity,Mus musculus [20],Toxic
same,Activity,Mus musculus [21],Non-toxic
same,Activity,Mus musculus [22],Non-toxic
same,Activity,Mus musculus [23],Non-toxic
same,Activity,Mus musculus [24],Non-toxic
same,Activity,Mus musculus [25],Non-toxic
same,Activity,Mus musculus [26],Non-toxic
same,Activity,Mus musculus [27],Non-toxic
same,Activity,Mus musculus [28],Non-toxic
same,Activity,Mus musculus [29],Non-toxic
same,Activity,Mus musculus [30],Non-toxic
same,Activity,Mus musculus [31],Non-toxic
same,Activity,Mus musculus [32],Non-toxic
